Consider 7 compounds from ChEMBL document CHEMBL4257452, “A mini-library system to investigate non-essential residues of lipid-phosphatidylserine (PS) binding peptide-peptoid hybrid PPS1” (Medchemcomm, 2017).

Molecules are shown by their SMILES. Active and inactive are the calls of the source. The rule behind the calls is not given here. Starred links: 1 amine or outer side, 2 acyl side, 3 side chain; linkers in the order of their positions; H or OH if unused. Positions of bridges follow the written chain, without caps; N, C: chain ends. Non-standard residues stand in square brackets, D forms with d. Residues, ends and D or L forms follow the SMILES beside them. Chains are numbered I, II in the order given. Gly(N-piperonyl) = O=C(O)CNCc1ccc2c(c1)OCO2; N(4-MeOBn)Gly = COc1ccc(CNCC(=O)O)cc1; X1 = COc1cccc(CN(CC(=O)[*:2])[*:1])c1; X2 = CC(CN(CC(=O)[*:2])[*:1])c1ccccc1; N((CH2)3OiPr)Gly = CC(C)OCCCNCC(=O)O; X3 = CC(c1ccccc1)N(CC(=O)[*:2])[*:1]; Nrpe = C[C@@H](NCC(=O)O)c1ccccc1; Nlys = NCCCCNCC(=O)O

Data set [1] concerns HCC4017. Put plainly: Cytotoxicity against human HCC4017 cells assessed as reduction in cell viability at 20 uM after 24 hrs by MTS assay. Type of data set: functional, cell-based. The method, boiled down: (§1)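 HCC4017 cells (RPMI, 5% FBS) and HBEC-3KT normal lung cells (KSFM with recombinant human EGF and bovine pituitary extract) were plated at 10 000 cells/well in triplicate and left to adhere overnight. They were exposed to 1 or 20 μM compound for 24 h. MTS reagent was then added for 2 h and absorbance read at 490 nm. Viability is % of untreated control wells.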
A general note: Tetrazolium dyes change colour on reduction, which living cells bring about.

Data set [2] concerns HCC4017. Description: Cytotoxicity against human HCC4017 cells assessed as reduction in cell viability at 1 uM after 24 hrs by MTS assay. It counts as functional, cell-based. In a few lines: as §1
The test system of data set [3] is HCC4017. Put plainly: Cytotoxicity against human HCC4017 cells assessed as reduction in cell viability up to 100 uM after 24 hrs by calcein-AM dye based fluorescence assay. Type of data set: functional. To be noted: in the assay text read “up to 50 uM” for “up to 100 uM”. In a few lines:
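HCC4017 cells were seeded at 10 000 cells/well in triplicate, adhered overnight, and treated with a graded series of compounds for 24 h. Medium was replaced with PBS containing calcein AM (1 mM as printed) for 15 min at room temperature. Fluorescence emission was read at 520 nm.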

The nature of data set [4]: Cytotoxicity against human HBEC3-KT cells assessed as reduction in cell viability at 1 uM after 24 hrs by MTS assay. It counts as cell-based. In a few lines: as §1
Data set [5] is described as follows: Cytotoxicity against human HBEC3-KT cells assessed as reduction in cell viability at 20 uM after 24 hrs by MTS assay. Type of data set: cell-based. In a few lines:
as §1

The subject of data set [6] is HCC4017. Put plainly: Cytotoxicity against human HCC4017 cells assessed as reduction in cell viability up to 100 uM after 24 hrs by MTS assay. Type of data set: functional, cell-based. To be noted: in the assay text read “up to 50 uM” for “up to 100 uM”. In a few lines: (§2)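 HCC4017 lung cancer cells (RPMI, 5% FBS) were seeded at 10 000 cells/well in triplicate and adhered overnight. Purified compounds were given as a concentration gradient for 24 h. MTS reagent was added for 2 h and absorbance read at 490 nm. IC50 was taken from the viability curves.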

The test system of data set [7] is HCC4017. Description: Cytotoxicity against human HCC4017 cells assessed as reduction in cell viability after 24 hrs by MTS assay. It counts as functional, cell-based. The note with it: HCC4017, 24 h. In a few lines:
as §2

In the case of `COc1ccc(CN(CC(=O)N(CCCCN)CC(=O)N[C@@H](CCCCN)C(=O)N[C@H](CCCCN)C(=O)N[C@@H](CCSC)C(=O)NCCCC[C@H](NC(=O)[C@H](CCSC)NC(=O)[C@@H](CCCCN)NC(=O)[C@H](CCCCN)NC(=O)CN(CCCCN)C(=O)CN(Cc2ccc(OC)cc2)C(=O)CN(C(=O)CN(Cc2ccc3c(c2)OCO3)C(=O)CN[C@H](C)c2ccccc2)[C@H](C)c2ccccc2)C(N)=O)C(=O)CN(C(=O)CN(Cc2ccc3c(c2)OCO3)C(=O)CN[C@H](C)c2ccccc2)[C@H](C)c2ccccc2)cc1` (I: H-[Nrpe][Gly(N-piperonyl)][Nrpe][N(4-MeOBn)Gly][Nlys]K[dK]MK-NH2 / II: H-[Nrpe][Gly(N-piperonyl)][Nrpe][N(4-MeOBn)Gly][Nlys]K[dK]M; amide I:9-II:C), the outcome with HCC4017 [1] and with HCC4017 [3] was Active. For the same compound, the result with HCC4017 [2] was inactive. Besides, the Activity entry in data set [4] and in data set [5] was “Non-Toxic” in each case.
`COc1ccc(CN(CC(=O)NC(CCC(=O)O)C(=O)NC(CCCCN)C(=O)NC(CCCCN)C(=O)NC(CCSC)C(=O)NCCCCC(NC(=O)C(CCSC)NC(=O)C(CCCCN)NC(=O)C(CCCCN)NC(=O)C(CCC(=O)O)NC(=O)CN(Cc2ccc(OC)cc2)C(=O)CN(C(=O)CN(Cc2ccc3c(c2)OCO3)C(=O)CNC(C)c2ccccc2)C(C)c2ccccc2)C(N)=O)C(=O)CN(C(=O)CN(Cc2ccc3c(c2)OCO3)C(=O)CNC(C)c2ccccc2)C(C)c2ccccc2)cc1` (configuration not stated) (I: H-[X3][Gly(N-piperonyl)][X3][N(4-MeOBn)Gly]EKKMK-NH2 / II: H-[X3][Gly(N-piperonyl)][X3][N(4-MeOBn)Gly]EKKM; amide I:9-II:C; configuration not given here): the outcome with HCC4017 [6] and with HCC4017 [1] was inactive.
For `COc1ccc(CN(CC(=O)NC(Cc2ccccc2)C(=O)NC(CCCCN)C(=O)NC(CCCCN)C(=O)NC(CCSC)C(=O)NCCCCC(NC(=O)C(CCSC)NC(=O)C(CCCCN)NC(=O)C(CCCCN)NC(=O)C(Cc2ccccc2)NC(=O)CN(Cc2ccc(OC)cc2)C(=O)CN(C(=O)CN(Cc2ccc3c(c2)OCO3)C(=O)CNC(C)c2ccccc2)C(C)c2ccccc2)C(N)=O)C(=O)CN(C(=O)CN(Cc2ccc3c(c2)OCO3)C(=O)CNC(C)c2ccccc2)C(C)c2ccccc2)cc1` (configuration not stated) (I: H-[X3][Gly(N-piperonyl)][X3][N(4-MeOBn)Gly]FKKMK-NH2 / II: H-[X3][Gly(N-piperonyl)][X3][N(4-MeOBn)Gly]FKKM; amide I:9-II:C; configuration not given here), the result with HCC4017 [1] was Active. For the same compound, the outcome in the data set on HCC4017 [2] was inactive. The Activity entry in data set [4] and in data set [5] was “Non-Toxic” throughout. Also, the IC50 (as a rule, the concentration needed to halve the response being measured) in the data set on HCC4017 [7] lay in the range of 7 to 10 µM.
For the compound `COc1ccc(CN(CC(=O)NC(C(=O)NC(CCCCN)C(=O)NC(CCCCN)C(=O)NC(CCSC)C(=O)NCCCCC(NC(=O)C(CCSC)NC(=O)C(CCCCN)NC(=O)C(CCCCN)NC(=O)C(NC(=O)CN(Cc2ccc(OC)cc2)C(=O)CN(C(=O)CN(Cc2ccc3c(c2)OCO3)C(=O)CNC(C)c2ccccc2)C(C)c2ccccc2)C(C)O)C(N)=O)C(C)O)C(=O)CN(C(=O)CN(Cc2ccc3c(c2)OCO3)C(=O)CNC(C)c2ccccc2)C(C)c2ccccc2)cc1` (configuration not stated) (I: H-[X3][Gly(N-piperonyl)][X3][N(4-MeOBn)Gly]TKKMK-NH2 / II: H-[X3][Gly(N-piperonyl)][X3][N(4-MeOBn)Gly]TKKM; amide I:9-II:C; configuration not given here), in the data set on HCC4017 [1], the outcome was Active. Besides, in the data set on HCC4017 [7], the half-maximal inhibitory concentration (IC50) came out at 14 µM.
For `COc1ccc(CN(CC(=O)N(CCCOC(C)C)CC(=O)NC(CCCCN)C(=O)NC(CCCCN)C(=O)NC(CCSC)C(=O)NCCCCC(NC(=O)C(CCSC)NC(=O)C(CCCCN)NC(=O)C(CCCCN)NC(=O)CN(CCCOC(C)C)C(=O)CN(Cc2ccc(OC)cc2)C(=O)CN(C(=O)CN(Cc2ccc3c(c2)OCO3)C(=O)CNC(C)c2ccccc2)C(C)c2ccccc2)C(N)=O)C(=O)CN(C(=O)CN(Cc2ccc3c(c2)OCO3)C(=O)CNC(C)c2ccccc2)C(C)c2ccccc2)cc1` (configuration not stated) (I: H-[X3][Gly(N-piperonyl)][X3][N(4-MeOBn)Gly][N((CH2)3OiPr)Gly]KKMK-NH2 / II: H-[X3][Gly(N-piperonyl)][X3][N(4-MeOBn)Gly][N((CH2)3OiPr)Gly]KKM; amide I:9-II:C; configuration not given here), the outcome with HCC4017 [1] and with HCC4017 [3] was Active. In the data set on HCC4017 [2], the outcome was inactive. In addition, the Activity entry in data set [4] and in data set [5] was “Non-Toxic” throughout. Further, the half-inhibitory concentration (IC50) with HCC4017 [7] lay within 7 to 10 µM.
Turning to `COc1ccc(CN(CC(=O)N(CC(=O)NC(CCCCN)C(=O)NC(CCCCN)C(=O)NC(CCSC)C(=O)NCCCCC(NC(=O)C(CCSC)NC(=O)C(CCCCN)NC(=O)C(CCCCN)NC(=O)CN(Cc2cccc(OC)c2)C(=O)CN(Cc2ccc(OC)cc2)C(=O)CN(C(=O)CN(Cc2ccc3c(c2)OCO3)C(=O)CNC(C)c2ccccc2)C(C)c2ccccc2)C(N)=O)Cc2cccc(OC)c2)C(=O)CN(C(=O)CN(Cc2ccc3c(c2)OCO3)C(=O)CNC(C)c2ccccc2)C(C)c2ccccc2)cc1` (configuration not stated) (I: H-[X3][Gly(N-piperonyl)][X3][N(4-MeOBn)Gly][X1]KKMK-NH2 / II: H-[X3][Gly(N-piperonyl)][X3][N(4-MeOBn)Gly][X1]KKM; amide I:9-II:C; configuration not given here), the result in the data set with HCC4017 [1] and in the data set on HCC4017 [3] was Active. Besides, the result with HCC4017 [2] was inactive. Also, the Activity entry in data set [4] and in data set [5] was “Non-Toxic” throughout. For the same compound, in the data set with HCC4017 [7], the IC50 fell in the range of 7 to 10 µM.
As for `COc1ccc(CN(CC(=O)N(CC(=O)NC(CCCCN)C(=O)NC(CCCCN)C(=O)NC(CCSC)C(=O)NCCCCC(NC(=O)C(CCSC)NC(=O)C(CCCCN)NC(=O)C(CCCCN)NC(=O)CN(CC(C)c2ccccc2)C(=O)CN(Cc2ccc(OC)cc2)C(=O)CN(C(=O)CN(Cc2ccc3c(c2)OCO3)C(=O)CNC(C)c2ccccc2)C(C)c2ccccc2)C(N)=O)CC(C)c2ccccc2)C(=O)CN(C(=O)CN(Cc2ccc3c(c2)OCO3)C(=O)CNC(C)c2ccccc2)C(C)c2ccccc2)cc1` (configuration not stated) (I: H-[X3][Gly(N-piperonyl)][X3][N(4-MeOBn)Gly][X2]KKMK-NH2 / II: H-[X3][Gly(N-piperonyl)][X3][N(4-MeOBn)Gly][X2]KKM; amide I:9-II:C; configuration not given here), the result with HCC4017 [1] and with HCC4017 [3] was Active. Moreover, the result in the data set on HCC4017 [2] was inactive. The Activity result in data set [4] and in data set [5] was “Non-Toxic” throughout. Moreover, in the data set with HCC4017 [7], the IC50 was in the range of 7 to 10 µM.
